Source: PubChem (The Scripps Research Institute Molecular Screening Center)
Sampled rows, rich in hits. Any-hit rate of the full collection: about 1.5%.
M4 PAM: CHRM4 positive allosteric modulation. P08173. CHO-K1 hM4/Gqi5, Fluo-8 calcium fluorescence, ACh EC20; 0% = ACh EC20, 100% = maximal ACh. activation, % at 3 µM. actives 0.4% (n = 360,000);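 active means activation above its plate's cutoff, the mean activation of sample wells plus 3 SD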
Target sequence (P08173 whole entry, looked up): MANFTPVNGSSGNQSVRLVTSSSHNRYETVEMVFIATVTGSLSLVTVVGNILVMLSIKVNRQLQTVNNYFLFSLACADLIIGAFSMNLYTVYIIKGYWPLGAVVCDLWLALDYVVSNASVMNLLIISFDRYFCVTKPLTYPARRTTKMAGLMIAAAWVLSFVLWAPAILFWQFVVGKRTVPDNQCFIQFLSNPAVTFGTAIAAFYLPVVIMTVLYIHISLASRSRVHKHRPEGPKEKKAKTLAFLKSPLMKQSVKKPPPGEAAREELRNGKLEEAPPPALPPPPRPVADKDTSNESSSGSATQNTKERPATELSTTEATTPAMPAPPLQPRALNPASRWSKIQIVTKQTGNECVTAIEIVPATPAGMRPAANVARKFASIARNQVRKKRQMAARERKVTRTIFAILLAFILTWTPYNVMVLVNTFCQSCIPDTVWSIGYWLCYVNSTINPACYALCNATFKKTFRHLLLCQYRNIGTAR
V1R ag counter: counter-screen for oxytocin receptor agonists: human V1a receptor agonists; CHO-V1R cells, Fluo-8 calcium fluorescence, agonist mode; 0% DMSO, 100% 3 nM vasopressin; P37288; actives 0.25% (n = 320,000); AID 2797; activation, % at 3 µM;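 active means activation above the mean activation of all tested compounds plus 3 SD, per screening run, cut at about 20% in these data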;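 further: signal is peak over basal fluorescence ratio across a 100 second FLIPR read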
OXTR agonist: agonists of human oxytocin receptor | P30559 | activation, % at 3 µM | actives 0.32% (n = 320,000) | CHO-OTR cells, Fluo-8 calcium fluorescence; normalized: DMSO 0%, oxytocin 100% | AID 2435;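 active means activation above the mean of all tested compounds plus 3 SD, cutoff set per screening run, cut at about 20% in these data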;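 further: peak over basal fluorescence ratio from a 100 s FLIPR kinetic read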
CHRM4 agonist: agonists of human muscarinic M4 receptor (CHRM4) | activation, % at 3 µM | P08173 | actives 0.14% (n = 360,000) | CHO-K1 hM4/Gqi5, Fluo-8 calcium fluorescence; vehicle 0%, full acetylcholine response 100%;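 active means activation above the run mean over all test wells plus 3 SD, cut at about 32% in these data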;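 further: peak over basal fluorescence ratio per well then scaled between controls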
OXTR potentiate: potentiates the human oxytocin receptor response; actives 0.061% (n = 320,000); activation, % at 3 µM; P30559; CHO-OTR cells, Fluo-8 calcium fluorescence, potentiator mode; 0% = oxytocin EC15, 100% = EC100;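 active means activation above that plate's cutoff, the mean activation of tested compounds plus 3 SD, cut at about 6.6% in these data, passing the limit was not always enough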
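Assay system: CHO cell line stably expressing human OTR | Also added: Oxytocin at about EC15, sub-maximal agonist stimulus | Times: Compound 6 min at room temperature before oxytocin, 100 s read | Measured by: Fluo-8 intracellular calcium fluorescence, ex 470-495, em 515-575 nm | Controls: EC15 oxytocin alone as 0%, 75 nM oxytocin as 100%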
CHRM4 antagonist: blocks acetylcholine activation of human M4 receptor | P08173 | CHO-hM4 cells, ACh EC80, Fluo-8 calcium fluorescence | inhibition, % at 3 µM | actives 0.73% (n = 360,000);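 active means inhibition above its plate's cutoff, the mean inhibition of sample wells plus 3 SD, cut at about 27% in these data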
Hits are given with their value; n = inactive; x = no result given.

SMILES	M4 PAM	V1R ag counter	OXTR agonist	CHRM4 agonist	OXTR potentiate	CHRM4 antagonist
Cc1cccc(Nc2nc(-c3c(C)nc4ccccn34)cs2)c1	n	n	n	n	n	31
NC(=O)c1ccsc1NC(=O)COC(=O)Cc1cccc2ccccc12	n	n	n	n	n	61.1
COC(=O)C1=C(N)OC2=C(C(=O)CC(C)(C)C2)C1c1cccs1 (stereo unspecified)	20.0	n	n	n	n	n
N#C/C(=C/C1=C(N2CCOCC2)C(=C/c2ccc(Cl)cc2Cl)/CC1)C(=O)Nc1ccccc1F	n	x	x	n	x	n
CC(C)(NC(=O)N1CCCC1)c1cccc(C(C)(C)NC(=O)N2CCCC2)c1	n	n	n	n	n	n
COc1ccc(-n2c(/C=C(\C)O)nc(=O)c3c(C)cc(C)nc32)cc1	34.3	n	n	n	n	n
Cc1ccc(N(Cc2cc(=O)[nH]c3ccccc23)C(=O)C(C)C)c(C)c1	n	n	n	n	n	46
Cc1sc2ncnc(N/N=C/c3ccccc3O)c2c1C	30	n	n	n	n	n
O=c1[nH]c(C2CCN(S(=O)(=O)c3ccccc3)CC2)nc2c1nnn2Cc1ccc2c(c1)OCCO2	n	n	n	n	n	95.1
c1ccc2c(c1)COc1c3cc4c(cc3nn1-2)OCO4	20	x	x	n	x	n
CCN1C(N(C)CCc2c[nH]c3ccccc23)=N[C@@H](c2cccc(C(F)(F)F)c2)C(C(=O)OC)=C1C	n	n	23	n	n	n
CCOC(=O)CCc1c(C)c2ccc(OCC(=O)OC(C)C)cc2oc1=O	n	n	n	n	n	n
O=S1(=O)CC(O)C(Nc2ccc(Cl)cc2)C1 (stereo unspecified)	n	n	n	n	n	n
CCCCc1c(-c2ccccc2)ncn1CCc1ccccc1OC	n	x	x	n	x	n
Cc1ccc(CNC(=O)CCSCc2cccc(F)c2)cc1	n	n	n	n	n	n
COc1cc2cc(C(=O)NCCc3c[nH]c4ccccc34)c(N)nc2cc1OC	n	x	x	33	x	n
CCSc1nncn1/N=C/c1ccc(OC)c(OC)c1	n	n	n	n	n	n
Cn1c(=O)c2c(nc(N3CCCCC3)n2CCSc2nc3ccccc3s2)n(C)c1=O	37.5	n	n	n	n	n
CCn1c2c(c(=N)c3c1CCC3)CCCC2	n	n	n	n	n	n
CC(=O)N1CCc2c(sc(NC(=O)c3ccc([N+](=O)[O-])o3)c2C(N)=O)C1	n	x	x	n	x	n
CC(C)CNS(=O)(=O)c1ccc(OCC(=O)Nc2ccc3c(c2)OCCO3)cc1	n	n	n	n	n	n
COc1cccc2cc(C(C)N(CCCN3CCOCC3)C(=S)Nc3c(C)cccc3C)oc12 (stereo unspecified)	n	n	n	n	n	n
Cc1cc2c(cc1S(=O)(=O)N(C)c1ccccc1)n(C)c(=O)n2C	n	n	n	n	n	99
CC(=O)Nc1ccc(CN2CCN(C3CCCCC3)C(CCO)C2)cc1 (stereo unspecified)	n	n	n	n	n	n
Cn1nc(C(=O)Nc2cc(Cl)ccc2N2CCCC2)c2ccccc2c1=O	n	n	n	n	n	n
SMILES	M4 PAM	V1R ag counter	OXTR agonist	CHRM4 agonist	OXTR potentiate	CHRM4 antagonist
Nc1ccc2c(c1)Cc1cc([N+](=O)[O-])ccc1-2	n	31	22	n	n	n
Cc1cccc(C(=O)NC(=S)NNC(=O)c2ccc(Cl)cc2)c1	n	112.5	98.2	132.5	n	39.6
C#CCNC(=O)C1=C[C@@H](C)C[C@@H](OCc2ccc(CO)cc2)O1	n	n	n	n	n	n
COC(=O)c1ccc(CN2CCN(C3CCCCC3)C(CCO)C2)cc1 (stereo unspecified)	n	n	n	n	n	60
OC(C#CCCN1CCCCC1)(c1ccccc1)C1CCCCC1 (stereo unspecified)	n	n	n	n	n	97
Cc1ccc(NC(=O)c2cccnc2)c([N+](=O)[O-])c1	n	n	n	n	n	n
CC1CCCCN1C/C=C/c1ccccc1[N+](=O)[O-] (stereo unspecified)	n	n	n	n	n	34
COC(=O)c1cc2c(C)c(C)c3ccccn3c-2c1C(=O)OC	n	n	n	n	n	n
CCCN(CC#CC(O)(c1ccccc1)c1cccnc1)CCC (stereo unspecified)	n	n	n	n	n	n
Cc1ccc(SCc2[nH]nc3c2C2(CCSCC2)C(C#N)=C(N)O3)cc1	n	n	n	n	n	n
Cn1nnnc1SCCNCc1ccccc1OCc1ccc(Cl)cc1	n	n	n	n	n	26.8
OC(C#CCN1CCCCCC1)(c1ccccc1)c1cccnc1 (stereo unspecified)	n	n	n	n	n	82
O=C(Cn1nnc(-c2ccc(Cl)cc2)n1)NC(=O)NC1CCCC1	n	x	x	n	x	n
C[C@H](CO)N1C[C@H](C)[C@@H](CN(C)S(=O)(=O)c2ccccc2)Oc2ccc(NS(=O)(=O)c3cn(C)cn3)cc2C1=O	n	n	n	n	n	n
O=C(N/N=C/c1cccs1)c1cc(-c2cccc3ccccc23)n[nH]1	n	n	n	n	n	n
CCc1nc2c(c(=O)c3ccccc3n2C)c(=O)n1C1CCCCCC1	n	88	47	n	n	n
O=C(Nc1ccccc1)Nc1ccc(-n2ccc(C(F)(F)F)n2)cc1	n	n	n	n	n	45
CCNS(=O)(=O)c1ccc(OC)c(C(=O)NC2CCCCC2)c1	n	n	n	n	n	n
CC1=CC(C/C(C)=C/COc2ccc3ccc(=O)oc3c2)OC1=O (stereo unspecified)	35	n	n	n	n	n
CCOc1ccc(C(=O)OC2CCN(C)CC2)cc1	n	n	n	n	n	n
CCOc1cc2sc(N3CCC(C(=O)NCCCN4CCCC4=O)CC3)nc2cc1Br	n	n	n	n	n	n
CC1(C)CC[C@]2(C(=O)O)CC[C@]3(C)C(=CC[C@@H]4[C@@]5(C)CC[C@H](O)C(C)(C)[C@@H]5CC[C@]43C)[C@@H]2C1	n	n	n	n	n	n
CCCCn1c(-c2ccc([N+](=O)[O-])cc2)n[nH]c1=S	n	n	n	n	n	95.4
CC(=O)/C=C1\SC(CC(=O)O)C(=O)N1c1ccccc1 (stereo unspecified)	22	n	n	n	n	n
